# MrgX1 antag = human MrgX1 receptor antagonism, primary screen. 310,000 tested, 1.3% active. B-score at 10 µM. Q96LB2. MRGX1-HEK293 calcium flux, Fluo-4, BAM8-22 antagonism; active compounds read low. AID 588676;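 active = calcium-response B-score plate-corrected more than 3 library SD below zero, starting fluorescence within 5 deviations, no agonist response on first addition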;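 note: peak minus trough fluorescence over baseline after final BAM8-22 challenge near maximal dose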
# Target sequence (Q96LB2 whole entry, looked up): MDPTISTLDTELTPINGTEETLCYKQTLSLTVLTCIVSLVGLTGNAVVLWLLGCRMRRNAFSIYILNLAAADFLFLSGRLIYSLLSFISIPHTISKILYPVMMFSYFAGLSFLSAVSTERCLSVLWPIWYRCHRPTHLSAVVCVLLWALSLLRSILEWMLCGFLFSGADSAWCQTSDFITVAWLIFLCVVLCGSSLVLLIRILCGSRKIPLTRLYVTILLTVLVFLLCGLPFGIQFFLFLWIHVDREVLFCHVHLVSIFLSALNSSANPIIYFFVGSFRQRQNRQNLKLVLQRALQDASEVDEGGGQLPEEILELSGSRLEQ
# MrgX1 agonist = activates human MrgX1 receptor signaling; Q96LB2; MrgX1-HEK293 cells, Fluo-4 calcium fluorescence, agonist mode; active compounds read high; B-score at 10 µM; 310,000 tested, 0.44% active; AID 588627;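 active = calcium response B-score plate-corrected fluorescence ratio at least 3 library SD, with starting fluorescence B-score inside 5 SD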
#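 Material: MrgX1-expressing HEK293 cells; input: 15,000 cells per well; doses: test compound given as first of three sequential additions; schedule: overnight plating before 1 h dye loading; technique: Fluo-4 NW calcium-flux fluorescence, kinetic read; evaluation: baseline-normalised fluorescence change ratio, B-scored; control set: plate-wise positive and negative controls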
# MrgX1 PAM = human MrgX1 positive allosteric modulation, primary screen | Q96LB2 | MrgX1-HEK293, Fluo-4 calcium flux, FDSS; active compounds read high | B-score at 10 µM | 310,000 tested, 0.63% active | AID 588675;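 active = plate-corrected calcium response at least 3 library SD above typical, normal starting fluorescence, not activating the receptor alone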;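 note: compound read alongside a low EC10 to EC30 dose of BAM8-22 agonist; peak minus trough fluorescence over baseline measured at the second addition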
# RGS4 pot = RGS4 potentiation or activation. HEK293 M3R/inducible RGS4, carbachol calcium flux Fluo4; active compounds read low. 310,000 tested, 0.92% active. B-score at 10 µM;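 active = B-score of the integrated calcium signal more than 4 SD below the library mean, with starting fluorescence not abnormally high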;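 note: negative B-score means reduced calcium response which marks RGS4 activation or potentiation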
#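 test system = HEK293 cells with stable M3R and inducible RGS4 | schedule = recording 10 s baseline at 1 Hz, 100 s post-agonist | technique = Fluo4-AM (2 µM) calcium-flux fluorescence, kinetic read | measure = Agonist-evoked peak-minus-minimum fluorescence over baseline, integrated ratio, B score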
# RGS4 block = inhibitors of human RGS4 | AID 463165 | P49798 | 310,000 tested, 0.45% active | B-score at 10 µM | HEK293 M3R/RGS4 inducible, Fluo-4 calcium flux; active compounds read high; triggered by carbachol at its EC20;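 active = B-score, a plate-corrected calcium signal, over three deviations above library mean, with baseline fluorescence within five deviations of library mean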;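 note: RGS4 expression induced by doxycycline in cells with stable M3 receptor; B-score is computed from the integrated fluorescence ratio over baseline after carbachol; higher B-score means a larger calcium signal and so more RGS4 inhibition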
# Target sequence (P49798 whole entry, looked up): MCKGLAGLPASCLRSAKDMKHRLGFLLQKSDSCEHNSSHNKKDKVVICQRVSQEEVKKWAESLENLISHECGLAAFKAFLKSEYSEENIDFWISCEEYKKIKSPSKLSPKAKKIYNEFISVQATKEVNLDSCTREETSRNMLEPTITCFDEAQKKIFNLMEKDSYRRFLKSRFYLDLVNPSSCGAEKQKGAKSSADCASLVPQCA
# Starred values were filed as active, the others as inactive; i = inactive; nt = no result shown. The list is not random: actives were taken first. Their share in the collection is about 3.5%.
SMILES,MrgX1 antag,MrgX1 agonist,MrgX1 PAM,RGS4 pot,RGS4 block
CC(NS(=O)(=O)c1ccc2c(c1)CC(C)N2C(=O)C1CC1)c1ccccc1 (centres undefined),i,i,i,i,i
O=C1Nc2ccccc2/C1=C/c1cccnc1,i,i,i,i,i
O=C(Cc1cccs1)Nc1ccc(-c2nnn(CC(=O)N3CCOCC3)n2)cc1,-6.4*,i,i,i,i
COC(=O)/C=C1/S/C(=N/NC(=O)c2ccccc2C)NC1=O,-8.2*,i,i,i,i
COc1cc([N+](=O)[O-])cc(/C=N/NC(=O)c2cc(-c3ccccc3)nc3ccccc23)c1O,i,i,10*,i,i
O=C(NC1CC(=O)N(c2cccc(F)c2)C1)N1CCN(C(=O)c2ccco2)CC1 (centres undefined),i,i,i,i,i
CCN(CC)CCN1c2ccccc2Sc2ccc3ccccc3c21,i,i,i,-7.5*,i
O=[N+]([O-])c1cc([N+](=O)[O-])c2cc3ccccc3nc2c1,i,28*,i,i,14*
C=CCn1c(COc2ccccc2)nnc1SC(C)C(=O)N/N=C/c1cc(Cl)ccc1O (centres undefined),i,i,i,i,i
Cc1ccccc1OCC(=O)NCCCNC(=O)c1ccco1,i,i,i,i,i
O=C(Nc1ccc(C(O)(C(F)(F)F)C(F)(F)F)cc1)c1ccc(Cl)c([N+](=O)[O-])c1,i,i,i,-8.8*,i
COc1cccc(CC(NC(C)=O)C(=O)NC2CCN(S(=O)(=O)c3ccc(NC(C)=O)cc3)CC2)c1OC (centres undefined),i,i,i,i,i
Cc1ccc(-c2nc3ccccc3nc2-c2ccccc2)cc1,i,i,i,i,i
COC(=O)c1cc(=O)n(Cc2ccc(F)cc2)c(=Nc2ccccc2)s1,i,i,i,i,i
Cc1ccc(CNC(=O)COC(=O)c2ccc(Cl)c(N)c2)cc1,i,i,i,i,i
Cc1nc(NCCc2ccc(O)cc2)c2nnn(Cc3ccccc3)c2n1,i,i,i,i,i
CC1(C(=O)NNC(=S)NCc2ccco2)CC1(Cl)Cl (centres undefined),-4.7*,i,i,i,i
CS(=O)(=O)N(Cc1ccco1)CC(O)Cn1cc(C=O)c2ccccc21 (centres undefined),-5.7*,i,i,i,i
O=C(NCC1CCCO1)C1CCCN1C(=O)Nc1ccc(Cl)cc1 (centres undefined),i,i,i,i,i
CCn1c(SCC(=O)Nc2cccc(OC)c2)nc2c(c1=O)SCC2,i,i,i,i,i
COc1ccc(/C=C/C(=O)Nc2ccc(OC)cc2[N+](=O)[O-])cc1,i,i,i,i,i
O=C(O)/C=C/c1ccc(OCc2cccc(F)c2)cc1,-5.4*,i,i,i,i
CC(C)Oc1ccc(-c2nn(-c3ccccc3)cc2/C=c2\sc3ncnn3c2=O)cc1,i,47*,i,nt,nt
CCOC(=O)C1=NN(C(=O)c2ccccc2)C(O)(c2ccc(C)cc2)C1 (centres undefined),i,i,i,i,i
CCN1CCSc2ccc(C(=O)NCc3ccc(OC(C)C)cc3)cc21,i,i,i,i,i
SMILES,MrgX1 antag,MrgX1 agonist,MrgX1 PAM,RGS4 pot,RGS4 block
Cc1cc(NCc2ccccc2)nc(N2CCOCC2)n1,i,i,i,i,i
CC1(C)N=C(SCC(=O)Nc2ccc(Cl)cc2)C(c2ccc(Cl)cc2)=N1,i,i,i,-8*,i
COc1ccc(-c2cc([C@H]3[C@@H]4C=CCC[C@@]4(C)C(=O)N3Cc3ccccc3)ccc2F)cc1,-5.4*,i,i,i,i
CS(=O)(=O)N1N=C(c2ccc3nccnc3c2)CC1c1ccccc1 (centres undefined),i,i,6.5*,i,i
CN(C)CCOC(c1ccccc1)c1ccccc1,i,i,i,i,i
COC(=O)CC1=NN(c2nc3ccccc3s2)C(=O)/C1=C/N(C)C,i,i,15*,i,i
O=C(O)C(Cc1ccccc1)n1cccc1 (centres undefined),i,i,i,i,i
Cc1ccc[n+](CC(=O)c2cc3ccccc3oc2=O)c1,i,i,i,-9.9*,i
C[C@]12CCC(=O)C=C1C=C[C@@H]1[C@@H]2CC[C@@]2(C)[C@H]1CC[C@@]21CCC(=O)O1,i,i,i,i,i
CCOC(=O)C1=C(C)N(CC(C)C)C(=O)/C1=C\c1ccc(OCC(=O)Nc2ccccc2)cc1,i,i,i,-7.1*,i
Cc1cc(-c2nn(C)c(=O)c3ccccc23)ccc1CNC(=O)NC1CCCCC1,i,i,i,i,i
CCOc1cc(C(C(=O)NCC2CCCO2)N(C(=O)Cn2nnc3ccccc32)c2ccc(OC)c(OC)c2)ccc1O (centres undefined),i,i,i,i,i
Cn1c(SCc2ccccc2)nnc1-c1cnccn1,i,i,i,i,i
CCOC(=O)COc1ccc(S(=O)(=O)Nc2ccc3c(c2)OCO3)cc1,i,i,i,-8.5*,i
CCOc1ccc(/C=C2\SC(=S)N(N3C(=O)C4CC4C3=O)C2=O)cc1 (centres undefined),i,i,i,i,i
COC(=O)CCC(=O)OC1(C)C(=O)C2=CN(Cc3ccc(OC)cc3)C(c3ccc(OC)cc3)=CC2=C(Br)C1=O (centres undefined),-4.9*,i,i,i,i
CN(C)c1ccc(/C=C2\C(=N)N3N=C(CC(=O)N4CCCCC4)SC3=NC2=O)cc1,i,55*,i,i,i
O=c1c2ccccc2nc(/C=C/c2cccc([N+](=O)[O-])c2)n1CCCO,i,i,7.2*,i,i
O=C(NCCC(=O)N1CCc2ccccc21)c1ccco1,i,i,i,i,i
COc1ccc(CNC(=O)C2CCCN(S(=O)(=O)c3cnc[nH]3)C2)cc1 (centres undefined),i,i,i,i,i
CCOC(=O)c1cc2c(=O)n3ccccc3nc2n(Cc2ccco2)c1=NC(=O)c1ccccc1OCC,i,i,i,i,i
O=C1C(Cl)=C(N2CCCCCC2)C(=O)N1c1ccccc1,i,i,i,-7.4*,i
CC(C)C(=O)NC(=S)Nc1ccc(S(=O)(=O)N(C)Cc2ccccc2)cc1,i,i,i,-7*,i

# Screening results from PubChem BioAssay.
